Laboratory results as given in the array DNA melting data of Ke et al. (doi:10.1101/2024.01.08.574731).

How the values were obtained:
[1] = melting temperature; fluorescence melt of hairpins on a sequencing array, two-state fit, raised by 9.35 °C to match UV melts; details: sodium 0.088 M
Outline: (§1)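 Library hairpins on a sequenced MiSeq flow cell carried annealed Cy3 and quencher oligos, and their Cy3 fluorescence was imaged in 50 mM Na-HEPES pH 8.0 with 25 mM NaCl, in 2.5 °C steps up to 60 °C. Signals were normalised to Cy3 before quenching and to control constructs. Melting temperature and folding enthalpy were obtained from bootstrapped two-state fits, combined by inverse-variance weighting across four replicates, and the fitted temperatures were then raised by 9.35 °C to match UV melts.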

[2] = folding enthalpy; higher = less favourable; fluorescence melt of hairpins on a sequencing array, two-state fit; details: sodium 0.088 M
Outline: as §1

## GATCGTCATACGATC ((((((...))))))
[1]
  Tm: 57.5 °C
[2]
  folding enthalpy: -33.8 kcal/mol

## GATCGTCCCAACGATC ((((((....))))))
[1]
  Tm: 55.6 °C
[2]
  folding enthalpy: -40.2 kcal/mol

## GATCGTCCCCACGATC ((((((....))))))
[1]
  Tm: 53.9 °C
[2]
  folding enthalpy: -41.8 kcal/mol

## GATCGTCCGCACGATC ((((((....))))))
[1]
  Tm: 54.4 °C
[2]
  folding enthalpy: -39.6 kcal/mol

## GATCGTCCGTACGATC ((((((....))))))
[1]
  Tm: 54.9 °C
[2]
  folding enthalpy: -47.3 kcal/mol

## GATCGTCGATACGATC ((((((....))))))
[1]
  Tm: 54.7 °C
[2]
  folding enthalpy: -38.5 kcal/mol

## GATCGTCGGAACGATC ((((((....))))))
[1]
  Tm: 52.7 °C
[2]
  folding enthalpy: -27.3 kcal/mol

## GATCGTCGGGACGATC ((((((....))))))
[1]
  Tm: 61.7 °C
[2]
  folding enthalpy: -41.3 kcal/mol

## GATCGTCTAACGATC ((((((...))))))
[1]
  Tm: 55.6 °C
[2]
  folding enthalpy: -38.7 kcal/mol

## GATCGTCTGTACGATC ((((((....))))))
[1]
  Tm: 55.7 °C
[2]
  folding enthalpy: -38.3 kcal/mol

## GATCGTCTTTACGATC ((((((....))))))
[1]
  Tm: 55.2 °C
[2]
  folding enthalpy: -34.3 kcal/mol

## GATCGTGAATACGATC ((((((....))))))
[1]
  Tm: 61.7 °C
[2]
  folding enthalpy: -35 kcal/mol

## GATCGTGATACGATC ((((((...))))))
[1]
  Tm: 57.2 °C
[2]
  folding enthalpy: -35.9 kcal/mol

## GATCGTGCATACGATC ((((((....))))))
[1]
  Tm: 60.5 °C
[2]
  folding enthalpy: -37.7 kcal/mol

## GATCGTGCCACGATC ((((((...))))))
[1]
  Tm: 57.8 °C
[2]
  folding enthalpy: -35.8 kcal/mol

## GATCGTGCCTACGATC ((((((....))))))
[1]
  Tm: 57.4 °C
[2]
  folding enthalpy: -34.3 kcal/mol

## GATCGTGCGGACGATC ((((((....))))))
[1]
  Tm: 54.4 °C
[2]
  folding enthalpy: -38.6 kcal/mol

## GATCGTGGAAACACAATC (((.(((....))).)))
[1]
  Tm: 34.3 °C
[2]
  folding enthalpy: -17.6 kcal/mol

## GATCGTGGAAACACGACC (.(((((....))))).)
[1]
  Tm: 41.7 °C
[2]
  folding enthalpy: -13.3 kcal/mol

## GATCGTGGAAACACGGTC ((.((((....)))).))
[1]
  Tm: 52.7 °C
[2]
  folding enthalpy: -29.1 kcal/mol

## GATCGTGGAAACGCGATC (((((.(....).)))))
[1]
  Tm: 55.6 °C
[2]
  folding enthalpy: -39.9 kcal/mol

## GATCGTGGCAACGATC ((((((....))))))
[1]
  Tm: 67.6 °C
[2]
  folding enthalpy: -32.8 kcal/mol

## GATCGTGGGACGATC ((((((...))))))
[1]
  Tm: 53.8 °C
[2]
  folding enthalpy: -30 kcal/mol

## GATCGTGGTAACGATC ((((((....))))))
[1]
  Tm: 66.1 °C
[2]
  folding enthalpy: -39.2 kcal/mol

## GATCGTGGTGACGATC ((((((....))))))
[1]
  Tm: 57.6 °C
[2]
  folding enthalpy: -39.1 kcal/mol

## GATCGTGTAAACGATC ((((((....))))))
[1]
  Tm: 66.5 °C
[2]
  folding enthalpy: -42.2 kcal/mol

## GATCGTGTACACGATC ((((((....))))))
[1]
  Tm: 63.6 °C
[2]
  folding enthalpy: -51.3 kcal/mol

## GATCGTGTCAACGATC ((((((....))))))
[1]
  Tm: 67.6 °C
[2]
  folding enthalpy: -39 kcal/mol

## GATCGTTCCAACGATC ((((((....))))))
[1]
  Tm: 58.6 °C
[2]
  folding enthalpy: -39.5 kcal/mol

## GATCGTTCGCACGATC ((((((....))))))
[1]
  Tm: 54.2 °C
[2]
  folding enthalpy: -38 kcal/mol

## GATCGTTGAAACGATC ((((((....))))))
[1]
  Tm: 54.8 °C
[2]
  folding enthalpy: -39.2 kcal/mol

## GATCGTTGACACGATC ((((((....))))))
[1]
  Tm: 52.6 °C
[2]
  folding enthalpy: -38.3 kcal/mol

## GATCGTTGGCACGATC ((((((....))))))
[1]
  Tm: 52.5 °C
[2]
  folding enthalpy: -32.1 kcal/mol

## GATCGTTTGAACGATC ((((((....))))))
[1]
  Tm: 54.2 °C
[2]
  folding enthalpy: -29.1 kcal/mol

## GATCTAAAAATAGATC ((((((....))))))
[1]
  Tm: 28.2 °C
[2]
  folding enthalpy: -10.6 kcal/mol

## GATCTAAACTTAGATC ((((((....))))))
[1]
  Tm: 42.2 °C
[2]
  folding enthalpy: -37 kcal/mol

## GATCTAAAGGTAGATC ((((((....))))))
[1]
  Tm: 33.9 °C
[2]
  folding enthalpy: -18.5 kcal/mol

## GATCTAAAGTAGATC ((((((...))))))
[1]
  Tm: 37.1 °C
[2]
  folding enthalpy: -22.2 kcal/mol

## GATCTAAATTAGATC ((((((...))))))
[1]
  Tm: 37.8 °C
[2]
  folding enthalpy: -21.3 kcal/mol

## GATCTAACCGTAGATC ((((((....))))))
[1]
  Tm: 38 °C
[2]
  folding enthalpy: -25.1 kcal/mol

## GATCTAACTCTAGATC ((((((....))))))
[1]
  Tm: 39.6 °C
[2]
  folding enthalpy: -21.1 kcal/mol

## GATCTAACTGTAGATC ((((((....))))))
[1]
  Tm: 39.1 °C
[2]
  folding enthalpy: -24.2 kcal/mol

## GATCTAAGCCTAGATC ((((((....))))))
[1]
  Tm: 39.1 °C
[2]
  folding enthalpy: -31.9 kcal/mol

## GATCTAAGGATAGATC ((((((....))))))
[1]
  Tm: 34 °C
[2]
  folding enthalpy: -21.9 kcal/mol

## GATCTAAGGTAGATC ((((((...))))))
[1]
  Tm: 37.6 °C
[2]
  folding enthalpy: -20.8 kcal/mol

## GATCTAAGTGTAGATC ((((((....))))))
[1]
  Tm: 39.3 °C
[2]
  folding enthalpy: -28.5 kcal/mol

## GATCTAATCTTAGATC ((((((....))))))
[1]
  Tm: 43.6 °C
[2]
  folding enthalpy: -35.3 kcal/mol

## GATCTAATGTAGATC ((((((...))))))
[1]
  Tm: 36.6 °C
[2]
  folding enthalpy: -25.5 kcal/mol

## GATCTAATTTTAGATC ((((((....))))))
[1]
  Tm: 44 °C
[2]
  folding enthalpy: -34.2 kcal/mol

## GATCTACAAATAGATC ((((((....))))))
[1]
  Tm: 36.6 °C
[2]
  folding enthalpy: -25.4 kcal/mol

## GATCTACACCTAGATC ((((((....))))))
[1]
  Tm: 42.5 °C
[2]
  folding enthalpy: -39.5 kcal/mol

## GATCTACACGTAGATC ((((((....))))))
[1]
  Tm: 50.5 °C
[2]
  folding enthalpy: -35.6 kcal/mol

## GATCTACACTAGATC ((((((...))))))
[1]
  Tm: 41.7 °C
[2]
  folding enthalpy: -20.8 kcal/mol

## GATCTACAGCTAGATC ((((((....))))))
[1]
  Tm: 35.1 °C
[2]
  folding enthalpy: -31.8 kcal/mol

## GATCTACAGGTAGATC ((((((....))))))
[1]
  Tm: 48.8 °C
[2]
  folding enthalpy: -37.6 kcal/mol

## GATCTACATATAGATC ((((((....))))))
[1]
  Tm: 40.8 °C
[2]
  folding enthalpy: -35.4 kcal/mol

## GATCTACCACTAGATC ((((((....))))))
[1]
  Tm: 39.7 °C
[2]
  folding enthalpy: -30.6 kcal/mol

## GATCTACCCATAGATC ((((((....))))))
[1]
  Tm: 41.4 °C
[2]
  folding enthalpy: -35.8 kcal/mol

## GATCTACCGTAGATC ((((((...))))))
[1]
  Tm: 39.1 °C
[2]
  folding enthalpy: -31.6 kcal/mol

## GATCTACGAAAGTATATC (((.(((....))).)))
[1]
  Tm: 32.5 °C
[2]
  folding enthalpy: -22.4 kcal/mol

## GATCTACTGTTAGATC ((((((....))))))
[1]
  Tm: 40.9 °C
[2]
  folding enthalpy: -32.4 kcal/mol

## GATCTACTTTAGATC ((((((...))))))
[1]
  Tm: 41.7 °C
[2]
  folding enthalpy: -30.1 kcal/mol

## GATCTAGCCATAGATC ((((((....))))))
[1]
  Tm: 49.3 °C
[2]
  folding enthalpy: -41 kcal/mol

## GATCTAGCGATAGATC ((((((....))))))
[1]
  Tm: 46 °C
[2]
  folding enthalpy: -34.7 kcal/mol

## GATCTAGCGCTAGATC ((((((....))))))
[1]
  Tm: 53.6 °C
[2]
  folding enthalpy: -45.9 kcal/mol

## GATCTAGCGGTAGATC ((((((....))))))
[1]
  Tm: 44 °C
[2]
  folding enthalpy: -32.2 kcal/mol

## GATCTAGCTGTAGATC ((((((....))))))
[1]
  Tm: 39.9 °C
[2]
  folding enthalpy: -32.8 kcal/mol

## GATCTAGGAAACCAGATC (((((.(....).)))))
[1]
  Tm: 34.6 °C
[2]
  folding enthalpy: -25.3 kcal/mol

## GATCTAGGAATAGATC ((((((....))))))
[1]
  Tm: 42.9 °C
[2]
  folding enthalpy: -29.3 kcal/mol

## GATCTAGGATAGATC ((((((...))))))
[1]
  Tm: 48.7 °C
[2]
  folding enthalpy: -32.1 kcal/mol

## GATCTAGGGATAGATC ((((((....))))))
[1]
  Tm: 42.3 °C
[2]
  folding enthalpy: -30.8 kcal/mol

## GATCTAGGGGTAGATC ((((((....))))))
[1]
  Tm: 36.4 °C
[2]
  folding enthalpy: -30.2 kcal/mol
